Source: ChEMBL document CHEMBL4477166, “18β-Glycyrrhetinic Acid Derivatives Possessing a Trihydroxylated A Ring Are Potent Gram-Positive Antibacterial Agents” (2016)
Converted amounts (≈) assume the structure as drawn. The source made the active and inactive calls. The rule behind the calls is not given here.

How the values were obtained:
[1] = tested on: Staphylococcus aureus; test: Antibacterial activity against Staphylococcus aureus ATCC 25923 by microdilution assay; type: functional
Procedure, shortened: (§1)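 Turbidimetric broth microdilution. Log-phase cells were washed and resuspended in broth (LB at 37 °C for B. subtilis and S. aureus; oat bran broth at 28 °C for S. scabies) and seeded at 1 × 10⁵ CFU/mL. Twofold serial dilutions were made with DMSO ≤1% (v/v). A620 was read, then plates were incubated with vigorous shaking. MIC was the lowest concentration with no apparent growth versus vehicle-only medium without cells. Run in triplicate.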

[2] = tested on: Pseudomonas aeruginosa; test: Antibacterial activity against Pseudomonas aeruginosa at 100 uM measured after 5 to 6 hrs by microdilution assay; type: functional, organism-based
[3] = tested on: Streptomyces scabiei; test: Antibacterial activity against Streptomyces scabiei CGMCC4.7610246 by microdilution assay; type: functional; procedure, shortened: as §1
[4] = tested on: Bacillus subtilis; test: Antibacterial activity against Bacillus subtilis ATCC 6051 by microdilution assay; type: functional; procedure, shortened: as §1
[5] = tested on: Pseudomonas aeruginosa; test: Antibacterial activity against multi-drug resistant Pseudomonas aeruginosa at 100 uM measured after 5 to 6 hrs by microdilution assay; type: functional, organism-based
Procedure, shortened: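 Log-phase cells seeded at 1 × 10⁵ CFU/mL. Single-dose screen at 100 μM, with DMSO cosolvent at most 1% v/v. Growth measured turbidimetrically at 620 nm, before and after incubation with vigorous shaking.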

[6] = tested on: Escherichia coli; test: Antibacterial activity against Escherichia coli at 100 uM measured after 5 to 6 hrs by microdilution assay; type: functional, organism-based
[7] = tested on: Staphylococcus aureus; test: Antibacterial activity against methicillin-resistant Staphylococcus aureus by microdilution assay; type: functional
Procedure, shortened: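 Log-phase cells seeded at 1 × 10⁵ CFU/mL. Twofold serial dilutions made in broth with DMSO cosolvent, at most 1% v/v. Turbidity read at 620 nm before and after incubation with vigorous shaking. MIC is the lowest concentration with no apparent growth versus the medium-plus-vehicle control. Run in triplicate.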

Row | Structure (SMILES) | MIC [1] [µg/mL] | Activity [2] | MIC [3] [µg/mL] | MIC [4] [µg/mL] | Activity [5] | Activity [6] | MIC [7] [µg/mL]
1 | CC1(C)[C@@H](O)CC[C@]2(C)[C@H]3C(=O)C=C4[C@@H]5C[C@@](C)(C(=O)OCc6ccccc6)CC[C@]5(C)CC[C@@]4(C)[C@]3(C)CC[C@@H]12 | > 50 | inactive | > 50 | > 50 | inactive | inactive | > 50
2 | CN[C@@H]1[C@H](O[C@H]2[C@H](O[C@H]3[C@H](O)[C@@H](O)[C@H](N=C(N)N)[C@@H](O)[C@@H]3N=C(N)N)O[C@@H](C)[C@]2(O)C=O)O[C@@H](CO)[C@H](O)[C@H]1O [STREPTOMYCIN] |  |  | 5.8 (≈ 9.97 µM) | 2.9 (≈ 4.99 µM) |  |  | 
3 | CCCCCCCCCCCCCCCOC(=O)[C@@]1(C)CC[C@]2(C)CC[C@]3(C)C(=CC(=O)[C@@H]4[C@@]5(C)[C@@H](O)[C@H](O)[C@H](O)C(C)(C)[C@@H]5CC[C@]43C)[C@@H]2C1 | > 50 | inactive | > 50 | > 50 | inactive | inactive | > 50
4 | CC1(C)[C@@H](O)[C@@H](O)[C@H](O)[C@]2(C)[C@H]3C(=O)C=C4[C@@H]5C[C@@](C)(C(=O)O)CC[C@]5(C)CC[C@@]4(C)[C@]3(C)CC[C@@H]12 | > 50 | inactive | > 50 | > 50 | inactive | inactive | > 50
5 | CC1(C)[C@@H](O)[C@@H](O)[C@H](O)[C@]2(C)[C@H]3C(=O)C=C4[C@@H]5C[C@@](C)(C(=O)OCc6ccccc6Cl)CC[C@]5(C)CC[C@@]4(C)[C@]3(C)CC[C@@H]12 | > 50 | inactive | > 50 | > 50 | inactive | inactive | > 50
6 | CC1(C)[C@H](O)[C@@H](O)[C@H](O)[C@]2(C)[C@H]3C(=O)C=C4[C@@H]5C[C@@](C)(C(=O)OCc6ccccc6)CC[C@]5(C)CC[C@@]4(C)[C@]3(C)CC[C@@H]12 | > 37.8 | inactive | > 37.8 | > 37.8 | inactive | inactive | 4 (≈ 6.75 µM)
7 | CC1(C)C(=O)C=C[C@]2(C)[C@H]3CC=C4[C@@H]5C[C@@](C)(C(=O)OCc6ccccc6)CC[C@]5(C)CC[C@@]4(C)[C@]3(C)CC[C@@H]12 | > 34.6 | inactive | 34.6 (≈ 63.7 µM) | > 34.6 | inactive | inactive | > 32
8 | CC1(C)[C@@H](O)[C@@H](O)[C@H](O)[C@]2(C)[C@H]3C(=O)C=C4[C@@H]5C[C@@](C)(C(=O)OCc6ccc(Cl)cc6)CC[C@]5(C)CC[C@@]4(C)[C@]3(C)CC[C@@H]12 | > 50 | inactive | > 50 | > 50 | inactive | inactive | > 50
9 | CC1(C)[C@@H](O)[C@@H](O)[C@H](O)[C@]2(C)[C@H]3CC=C4[C@@H]5C[C@@](C)(C(=O)O)CC[C@]5(C)CC[C@@]4(C)[C@]3(C)CC[C@@H]12 | 15.6 (≈ 31.9 µM) | inactive | 31.2 (≈ 63.8 µM) | > 31.2 | inactive | inactive | > 32
10 | CC1(C)[C@@H](O)CC[C@]2(C)[C@H]3CC=C4[C@@H]5C[C@@](C)(C(=O)O)CC[C@]5(C)CC[C@@]4(C)[C@]3(C)CC[C@@H]12 | > 50 | inactive | > 50 | > 50 | inactive | inactive | > 50
11 | CC1(C)S[C@@H]2[C@H](NC(=O)[C@H](N)c3ccccc3)C(=O)N2[C@H]1C(=O)O [AMPICILLIN] | 1.4 (≈ 4.01 µM) |  |  |  |  |  | 
